Compound activity from PubChem BioAssay.
This is a sample that favours compounds with a hit; in the whole collection about 1.6% have one here.
PvdQ acylase: P. aeruginosa PvdQ acylase inhibition | inhibition, % at 10 µM | purified PvdQ acylase, fluorescence plate reader | actives 0.063% (n = 340,000); in the data active = inhibition above about 30%, passing the limit was not always enough
S100A4 inh HTS: blocks human S100A4 binding to myosin IIA peptide; P26447; S100A4/TAMRA-MyoIIA peptide fluorescence polarization; actives 0.14% (n = 360,000); inhibition, % at 10.7 µM;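 active = mean inhibition of at least 70% across replicates, with every replicate also reaching that level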
Target sequence (P26447 whole entry, looked up): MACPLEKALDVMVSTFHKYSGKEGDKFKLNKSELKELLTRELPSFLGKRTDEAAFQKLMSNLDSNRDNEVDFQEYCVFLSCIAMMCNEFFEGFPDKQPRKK
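Material: S100A4 monomer protein | Medium: HEPES pH 7.2 with CaCl2, KCl, NaCl, DTT, Triton | Reagent: Labelled myosin peptide probe, 5 nM | Doses: One dose per compound | Times: 5 min incubation before reading | Benchmarks: Neutral control DMSO, positive control TFP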
RAD54 inh: inhibitors of human RAD54 branch migration. Q92698. RAD54 Holliday junction branch migration, FAM/BHQ fluorescence. inhibition, % at 10.4 µM. actives 0.14% (n = 360,000);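 active = mean normalized replicate activity at least 40 and at least half of replicates scoring 40 or more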;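 note: inhibitors cause a drop in the FAM fluorescence signal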
SR-BI DiI-HDL act: enhances SR-BI lipid uptake from DiI-HDL; activation, % at 12.5 µM; AID 504775; actives 0.096% (n = 320,000); CHO ldlA[mSR-BI] cells, DiI-HDL uptake fluorescence, 3 h; 100 = double the neutral-control signal;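 active = mean replicate activation of at least 60% and every replicate at or above 60%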
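Material – SR-BI-overexpressing, LDLR-lacking CHO cells · Medium – BSA-supplemented, HEPES-buffered Ham's F12, pH 7.4 · Doses – single concentration · Times – compound with DiI-HDL co-incubation, 3 h at 37 °C · Measured by – bottom-read fluorescence, 550/595 nm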
SR-BI DiI inh: mouse SR-BI HDL lipid transfer inhibition | Q61009 | ldlA[mSR-BI] CHO cells, DiI-HDL uptake fluorescence, 3 h | inhibition, % at 12.5 µM | actives 0.96% (n = 320,000) | AID 488896;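 active = mean replicate inhibition of at least 70% and a set share of replicates each scoring 70 or more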
dFosB act: mouse delta FosB homodimer activation; P13346; purified delta FosB, TAMRA-CDK5 oligo fluorescence polarization; percent of positive-control signal above neutral wells; activation, % at 25 µM; actives 0.99% (n = 340,000); AID 493131;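 active = mean activation above about 17%, with every replicate also reaching it, limit read from the data, passing the limit was not always enough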
Target sequence (P13346 whole entry, looked up): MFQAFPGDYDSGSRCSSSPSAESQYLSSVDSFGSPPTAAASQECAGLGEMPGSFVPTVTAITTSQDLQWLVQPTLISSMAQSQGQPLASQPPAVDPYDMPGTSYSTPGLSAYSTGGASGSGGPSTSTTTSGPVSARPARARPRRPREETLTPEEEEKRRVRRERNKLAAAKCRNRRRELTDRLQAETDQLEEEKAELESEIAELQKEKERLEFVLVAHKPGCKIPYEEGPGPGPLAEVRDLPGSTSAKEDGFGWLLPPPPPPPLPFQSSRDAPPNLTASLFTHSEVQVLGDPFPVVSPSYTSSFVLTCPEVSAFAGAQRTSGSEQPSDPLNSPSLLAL
Hits are given with their value; n = inactive; u = inconclusive; x = no result given.

SMILES	PvdQ acylase	S100A4 inh HTS	RAD54 inh	SR-BI DiI-HDL act	SR-BI DiI inh	dFosB act
O=C(Nc1ccc2c(c1)OCO2)N[C@H]1C=C[C@@H](CC(=O)N2CCN(c3ccccc3)CC2)O[C@H]1CO	x	n	n	x	x	x
CCC(=O)N(C)C[C@H]1Oc2cc(-c3ccc(F)cc3)ccc2S(=O)(=O)N([C@@H](C)CO)C[C@@H]1C	x	n	n	x	x	x
CCOc1ccc(NC(=O)CN2CCN(CC(=O)Nc3ccc(OC)cc3OC)CC2)cc1	n	n	n	n	n	n
COc1ccc(NC(=O)N(C)C[C@H]2Oc3ccc(NC(=O)C4CCCCC4)cc3CC(=O)N([C@@H](C)CO)C[C@@H]2C)cc1	x	n	n	x	x	x
COc1ccc(C)cc1Nc1n[n+](-c2ccccc2)c(-c2ccc(N(C)C)cc2)s1	n	n	n	n	72.9	n
CCCN1C[C@H](C)[C@H](OC)CN(C)C(=O)c2cc(NC(=O)Nc3c(C)noc3C)ccc2OC[C@@H]1C	x	n	n	x	x	x
CCOC=C1SC(=S)N(c2ccccc2OC)C1=O	x	127	n	x	x	x
COc1ccc(C2CC3(CC(C)(C)NC(=O)N3)Oc3cc(O)ccc32)cc1 (centres undefined)	n	x	n	n	n	n
CC(C)N1CCc2c(sc(NC(=O)c3cc4cc([N+](=O)[O-])ccc4s3)c2C(N)=O)C1	n	n	n	n	n	48
NS(=O)(=O)c1ccc(NC(=O)COC(=O)c2cc3ccccc3cc2O)cc1	n	n	n	x	x	n
CC(C)(C)NC(=O)C(c1c[nH]c2ccccc12)N(C(=O)Cn1nnc(-c2ccc(Cl)cc2)n1)c1ccccc1F (centres undefined)	n	x	x	n	n	n
CC1Cc2ccccc2N1C(=O)Cn1c(=O)oc2cc(S(=O)(=O)N3CCCCC3)ccc21 (centres undefined)	n	n	n	n	79.6	n
COc1cc(CCC(=O)Nc2cc(C)cc(C)c2)cc(OC)c1OC	n	n	x	n	83	n
O=C(NC1CCC(O)CC1)c1cc(-c2ccc(Cl)cc2)nc2ccccc12 (centres undefined)	n	n	n	n	77	n
Cc1ccc(S(=O)(=O)Nc2ccc3c(c2)C(=O)N([C@H](C)CO)C[C@@H](C)[C@H](CN(C)C(=O)Nc2ccc4c(c2)OCO4)OCCCC[C@H](C)O3)cc1	x	n	x	x	x	x
O=C(N/N=C/c1ccc(O)cc1O)c1ccc(CN2C(=O)c3cccc4cccc2c34)cc1	n	n	x	n	123.6	n
COc1cc2c(cc1NC(=O)/C=C/c1ccccc1)oc1ccccc12	n	n	x	n	80	n
COc1ccccc1Nc1ncc(C(=O)Nc2ccc(OC)c(OC)c2)c2ccccc12	n	x	n	n	82.8	n
OCCCn1c(CCCNc2nc(-c3cccc(Br)c3)cs2)nc2cc(Cl)c(N3CCCCC3)cc21	n	n	n	n	n	n
O=C(CCCn1c(=O)c2cccn2c2cccnc21)NCCc1ccc(Cl)cc1	n	n	n	n	78.8	n
CCCNC(=O)N[C@@H]1CC[C@@H](CC(=O)N2CCN(C)CC2)O[C@H]1CO	x	n	n	x	x	x
CCC(=O)Nc1ccc2c(c1)OC[C@@H](C)N(CC1CCCCC1)C[C@@H](C)[C@@H](OC)CN(C)C2=O	x	x	n	x	x	x
Cc1ccc(CNC(=O)C(=O)NCC2OCCN2C(=O)c2ccc3c(c2)OCO3)cc1 (centres undefined)	n	n	n	n	n	17
CC(C)C[C@@H](CN1CCCC1CN1C(=S)NC[C@@H]1Cc1ccc(O)cc1)N1C[C@H](Cc2ccc(O)cc2)N(CCc2ccccc2)C1=S (some centres undefined)	n	n	n	177	n	u
COc1cccc(/C=N/Nc2ncnc3scc(-c4ccccc4)c23)c1O	n	x	x	n	115	n
SMILES	PvdQ acylase	S100A4 inh HTS	RAD54 inh	SR-BI DiI-HDL act	SR-BI DiI inh	dFosB act
COc1ccc(-c2csc(NC(=S)NC(=O)/C=C/c3ccc(C(C)C)cc3)n2)cc1OC	n	n	n	n	75	n
COc1ccc(OC)c2sc(NC(=O)c3ccc(Br)s3)nc12	n	n	n	n	n	n
COc1ccc(C2=CSC(/N=C/c3ccc(F)cc3)=NN2)cc1	n	n	n	n	75	n
COc1ccc(Oc2ccccc2/C=C/C(=O)O)cc1	n	x	n	536	n	n
Cc1noc(C)c1NC(=O)Nc1cccc2c1O[C@@H](CN(C)S(=O)(=O)c1cn(C)cn1)[C@@H](C)CN([C@@H](C)CO)C2=O	x	n	n	x	x	x
Cc1ccc(C(=O)Nc2nc3ccc(S(C)(=O)=O)cc3s2)o1	n	x	n	95	n	n
O=C1CN(Cc2ccc(F)cc2)C[C@@H]2[C@@H](c3ccc(-c4ccccc4F)cc3)[C@H](CO)N12	x	112	x	x	x	x
O=C(Cn1c2ccc(F)cc2c2nc3n(c(=O)c21)CCS3)Nc1ccc(Cl)cc1F	n	n	n	n	n	21
CCOC(=O)c1sc(NNC(=O)c2ccc(C)cc2)nc1C	n	n	n	n	n	n
Cc1ccc(NC(=O)CSc2nnc(-c3ccc(S(=O)(=O)N4CCCC4)cc3)o2)cc1C	n	x	x	n	n	70
C[C@H](CO)N1C[C@H](C)[C@@H](CN(C)C(=O)CCCN(C)C)OCCCC[C@H](C)Oc2ccc(NS(C)(=O)=O)cc2C1=O	x	n	n	x	x	x
COc1cc2[nH]c(C(=O)Nc3ccc4c(c3)OCCO4)cc2c(OC)c1OC	n	n	n	n	86	n
COc1ccc(-c2cnc3c(c2)C(=O)N([C@H](C)CO)C[C@H](C)[C@@H](CN(C)C)O3)cc1	x	n	n	x	x	x
O=[N+]([O-])c1cc(S(=O)(=O)Nc2ccc(Cl)cc2)ccc1N/N=C/c1ccncc1	n	n	n	n	72	n
Cc1ccc(-c2ccc3c(c2)O[C@@H](CN(C)S(C)(=O)=O)[C@@H](C)CN([C@H](C)CO)S3(=O)=O)cc1	x	n	n	x	x	x
CCOC(=O)Cc1csc(NC(=O)c2csc(C)c2)n1	n	x	x	n	n	n
CN(C)CCNC(=O)c1cccc(-c2cnc3c(NC=O)cc(/C=C/c4ccccc4)cn23)c1	x	n	n	x	x	x
COc1ccc(OC)c2c1sc(=NC(=O)C(C)(C)C)n2C	n	n	n	n	n	n
CCOC(=O)CSc1nc(C2CC2)cc(-c2ccc(F)cc2)c1C#N	n	x	n	n	72	n
O=C(NC(=S)NCc1ccccc1)c1ccccc1	n	x	x	65	n	n
N#Cc1c(NCCN)nc(NCc2ccccc2)c2c1CCN(Cc1ccccc1)C2	n	x	x	n	n	24
CCN(CC)C(=O)c1cccc(NC(=O)c2cc(-c3ccccn3)nc3ccccc23)c1	n	n	n	n	75	n
C[C@@H]1CN([C@H](C)CO)C(=O)c2cccc(NC(=O)C3CCCCC3)c2O[C@@H]1CN(C)S(=O)(=O)c1ccccc1	x	n	n	x	x	x
COc1ccc(/C(C)=N/NC(=O)c2cccc(S(=O)(=O)N3CCCC3)c2)c(O)c1	n	n	n	n	102.6	n
COc1ccc(OC)c(-c2csc(NC(=O)CSc3nnnn3C)n2)c1	n	n	x	n	n	33
Cc1ccc(-c2csc3ncnc(Oc4cccc5ccc(C)nc45)c23)cc1	n	n	x	n	n	n
